In ChEMBL document CHEMBL3425508, “Discovery of potent hexapeptide agonists to human neuromedin u receptor 1 and identification of their serum metabolites” (ACS Med Chem Lett, 2015):
Activity calls are given as the source filed them. The calls are words filed in the database; no cut-off is given here. Non-standard residues stand in square brackets, D forms with d. Residues, ends and D or L forms follow the SMILES beside them. *: point of attachment. Phe(4-F) = N[C@@H](Cc1ccc(F)cc1)C(=O)O; Acetyl(2-thienyl) = O=C(Cc1cccs1)*; Hydrocinnamoyl = O=C(CCc1ccccc1)*; 2Thi = N[C@@H](Cc1cccs1)C(=O)O; X1 = O=C(CCc1cccs1)*

Assays:
[1] = molecular target: T1, Neuromedin-U receptor 1 (Homo sapiens) (UniProt Q9HB89); test: Agonist activity at human NMUR1 expressed in CHO cells assessed as intracellular calcium flux at 1 and 10 nM by Fluo-4 AM dye based fluorometric imaging method relative to 1000 nM human neuromedin U; type: functional, cell-based
T1 sequence (whole entry): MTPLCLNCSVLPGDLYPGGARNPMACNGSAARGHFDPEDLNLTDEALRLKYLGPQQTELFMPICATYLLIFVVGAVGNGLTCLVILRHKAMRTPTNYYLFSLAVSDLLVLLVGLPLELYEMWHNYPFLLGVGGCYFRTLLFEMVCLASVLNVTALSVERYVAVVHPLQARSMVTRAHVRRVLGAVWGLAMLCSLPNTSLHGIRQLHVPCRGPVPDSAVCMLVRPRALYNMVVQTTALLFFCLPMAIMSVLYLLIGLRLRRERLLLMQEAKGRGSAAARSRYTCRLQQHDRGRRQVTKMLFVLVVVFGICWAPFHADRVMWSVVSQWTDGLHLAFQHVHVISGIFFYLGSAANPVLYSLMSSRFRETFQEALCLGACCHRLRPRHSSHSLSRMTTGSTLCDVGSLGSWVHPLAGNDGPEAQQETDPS

[2] = molecular target: T2, Neuromedin-U receptor 2 (Homo sapiens, UniProt Q9GZQ4); test: Agonist activity at human NMUR2 expressed in CHO cells assessed as intracellular calcium flux at 1 and 10 nM by Fluo-4 AM dye based fluorometric imaging method relative to 1000 nM human neuromedin U; type: functional, cell-based
T2 sequence (Q9GZQ4 whole entry): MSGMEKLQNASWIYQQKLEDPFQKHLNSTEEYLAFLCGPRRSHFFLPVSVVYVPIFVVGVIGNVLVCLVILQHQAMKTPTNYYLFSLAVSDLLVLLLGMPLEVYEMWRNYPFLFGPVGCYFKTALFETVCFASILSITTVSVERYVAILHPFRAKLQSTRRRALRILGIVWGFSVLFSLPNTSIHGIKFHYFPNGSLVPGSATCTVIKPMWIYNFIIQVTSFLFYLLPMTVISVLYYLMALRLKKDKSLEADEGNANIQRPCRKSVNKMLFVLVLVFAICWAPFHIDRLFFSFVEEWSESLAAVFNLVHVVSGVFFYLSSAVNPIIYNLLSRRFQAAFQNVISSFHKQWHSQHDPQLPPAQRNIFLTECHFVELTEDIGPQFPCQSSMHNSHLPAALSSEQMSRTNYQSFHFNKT

[3] = tested on: Serum; test: Retention time in 25% rat serum treated with 1 mM (S)-2-((S)-2-((S)-1-((S)-2-((S)-2-((S)-3-(1H-indol-3-yl)-2-(2-(thiophen-2-yl)acetamido)propanamido)-3-(4-fluorophenyl)propanamido)-5-guanidinopentanoyl)pyrrolidine-2-carboxamido)-5-guanidinopentanamido)succinamide incubated for 30 mins at 37 degC by RP-HPLC method; type: ADME, cell-free; conditions: 0.5 h
Outline: (§1)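 Peptides incubated in 25% rat serum at 37 °C and sampled over time (10, 30, 60 min). Samples extracted on Sep-Pak C18 cartridges and analysed by C18 RP-HPLC with UV detection at 220 nm. Metabolites identified by mass spectrometry. Recovery of intact peptide measured at 10 or 60 min, in triplicate.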

[4] = tested on: Serum; test: Drug level in 25% rat serum treated with 1 mM (S)-2-((S)-2-((S)-1-((6S,9S,12S)-1-amino-9-benzyl-1-imino-12-isobutyl-8,11,14-trioxo-16-phenyl-2,7,10,13-tetraazahexadecanecarbonyl)pyrrolidine-2-carboxamido)-5-guanidinopentanamido)succinamide assessed as compound formation at 37 degC by RP-HPLC method; type: ADME, cell-free; outline: as §1
[5] = tested on: Serum; test: Drug level in 25% rat serum treated with 1 mM (S)-2-((S)-2-((S)-1-((6S,9S,12S)-12-((1H-indol-3-yl)methyl)-1-amino-9-benzyl-1-imino-8,11,14-trioxo-15-(thiophen-2-yl)-2,7,10,13-tetraazapentadecanecarbonyl)pyrrolidine-2-carboxamido)-5-guanidinopentanamido)succinamide assessed as compound formation at 37 degC by RP-HPLC method; type: ADME, cell-free; outline: as §1
[6] = Drug metabolism in 25% rat serum assessed as drug recovery at 1 mM incubated for 60 mins at 37 degC by RP-HPLC method; type: ADME, cell-free; conditions: read-out: Drug recovery; outline: as §1
[7] = molecular target: T3, Neuromedin-U receptor 1 (Homo sapiens, UniProt Q9HB89); test: Agonist activity at human NMUR1 expressed in CHO cells assessed as intracellular calcium flux at by Fluo-4 AM dye based fluorometric imaging method; type: functional, cell-based
T3 sequence (Q9HB89 whole entry): T1 sequence (whole entry)
Outline: (§2)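 Dose–response Ca2+ mobilization in CHO cells stably expressing human NMUR1 or NMUR2. Peptides run at 10^-12–10^-6 M with hNMU as reference. EC50 and intrinsic activity derived from the curves. Triplicate determinations.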

[8] = tested on: Serum; test: Drug metabolism in 25% rat serum assessed as cleavage at C-terminal Arg-Asn site at 1 mM at 37 degC by RP-HPLC method; type: ADME, cell-free; conditions: 1000 µM; outline: as §1
[9] = molecular target: T1, Neuromedin-U receptor 1 (Homo sapiens); test: Intrinsic agonist activity at human NMUR1 expressed in CHO cells assessed as intracellular calcium flux at by Fluo-4 AM dye based fluorometric imaging method; type: functional, cell-based; outline: as §2
[10] = molecular target: T2, Neuromedin-U receptor 2; test: Agonist activity at human NMUR2 expressed in CHO cells assessed as intracellular calcium flux at by Fluo-4 AM dye based fluorometric imaging method; type: functional, cell-based; outline: as §2
[11] = molecular target: T2, Neuromedin-U receptor 2; test: Intrinsic agonist activity at human NMUR2 expressed in CHO cells assessed as intracellular calcium flux at by Fluo-4 AM dye based fluorometric imaging method; type: functional, cell-based; outline: as §2
[12] = tested on: Serum; test: Drug metabolism in 25% rat serum assessed as cleavage at Phe(2)-Arg(3) site at 1 mM at 37 degC by RP-HPLC method; type: ADME, cell-free; conditions: 1000 µM; outline: as §1
[13] = tested on: Serum; test: Drug metabolism in 25% rat serum assessed as cleavage at Arg(5)-Asn(6) site at 1 mM at 37 degC by RP-HPLC method; type: ADME, cell-free; conditions: 1000 µM; outline: as §1
[14] = tested on: Serum; test: Drug degradation in 25% human serum at 1 mM at 37 degC by RP-HPLC method; type: ADME, cell-free; conditions: 1000 µM, TDE = time-dependent effect
[15] = Drug metabolism in 25% rat serum assessed as drug recovery at 1 mM incubated for 10 mins at 37 degC by RP-HPLC method; type: ADME, cell-free; conditions: read-out: Drug recovery; outline: as §1

N=C(N)NCCC[C@H](NC(=O)[C@@H]1CCCN1C(=O)[C@H](CCCNC(=N)N)NC(=O)[C@H](Cc1ccccc1)NC(=O)[C@H](Cc1ccccc1)NC(=O)CCc1ccccc1)C(=O)N[C@@H](CC(N)=O)C(N)=O (Hydrocinnamoyl-FFRPRN-NH2)
Activity [1]: inactive
Activity [2]: inactive

O=C(Cc1cccs1)N[C@@H](Cc1c[nH]c2ccccc12)C(=O)N[C@@H](Cc1ccc(F)cc1)C(=O)O
Retention_time [3]: 61.2 min

CC(C)C[C@H](NC(=O)CCc1ccccc1)C(=O)N[C@@H](Cc1ccccc1)C(=O)O (Hydrocinnamoyl-Leu-Phe-OH)
Drug metabolism [4]: metabolite_detected

N=C(N)NCCC[C@H](NC(=O)[C@@H]1CCCN1C(=O)[C@H](CCCNC(=N)N)NC(=O)[C@H](Cc1ccccc1)NC(=O)[C@H](Cc1c[nH]c2ccccc12)NC(=O)Cc1cccs1)C(=O)O ({Acetyl(2-thienyl)}-WFRPR-OH)
Drug metabolism [5]: metabolite_detected
remaining at 1 h, 1000 µM [6]: 44.7%

O=C(Cc1cccs1)N[C@@H](Cc1c[nH]c2ccccc12)C(=O)N[C@@H](Cc1ccccc1)C(=O)O
Drug metabolism [5]: metabolite_detected

N=C(N)NCCC[C@H](NC(=O)[C@@H]1CCCN1C(=O)[C@H](CCCNC(=N)N)NC(=O)[C@H](Cc1ccccc1)NC(=O)[C@H](Cc1ccccc1)NC(=O)CCc1cccs1)C(=O)N[C@@H](CC(N)=O)C(N)=O (X1-FFRPRN-NH2)
Activity [1]: Active
Activity [2]: Active

N=C(N)NCCC[C@H](NC(=O)[C@@H]1CCCN1C(=O)[C@H](CCCNC(=N)N)NC(=O)[C@H](Cc1cccs1)NC(=O)[C@H](Cc1c[nH]c2ccccc12)NC(=O)Cc1cccs1)C(=O)N[C@@H](CC(N)=O)C(N)=O ({Acetyl(2-thienyl)}-W[2Thi]RPRN-NH2)
Activity [1]: Active
Activity [2]: Active

H-FRVDEEFQSPFASQSRGYFLFRPRN-NH2
EC50 [7]: 140 pM
Drug metabolism [8]: metabolite_detected

N=C(N)NCCC[C@H](NC(=O)[C@@H]1CCCN1C(=O)[C@H](CCCNC(=N)N)NC(=O)[C@H](Cc1ccccc1)NC(=O)[C@H](Cc1ccccc1)NC(=O)Cc1cccs1)C(=O)N[C@@H](CC(N)=O)C(N)=O ({Acetyl(2-thienyl)}-FFRPRN-NH2)
Activity [1]: Active
Activity [2]: Active

N=C(N)NCCC[C@H](NC(=O)[C@@H]1CCCN1C(=O)[C@H](CCCNC(=N)N)NC(=O)[C@H](Cc1ccc(F)cc1)NC(=O)[C@H](Cc1c[nH]c2ccccc12)NC(=O)Cc1cccs1)C(=O)N[C@@H](CC(N)=O)C(N)=O ({Acetyl(2-thienyl)}-W[Phe(4-F)]RPRN-NH2)
Activity [1]: Active
Activity [2]: Active
EC50 [7]: 83 pM
Intrinsic activity [9]: 95%
EC50 [10]: 2600 pM
Intrinsic activity [11]: 82%
Drug metabolism [12]: metabolite_detected
Drug metabolism [13]: metabolite_detected
Drug degradation [14]: tde
remaining at 10 min, 1000 µM [15]: 42.7%
